# Data published in ChEMBL document CHEMBL2086311, “UDP made a highly promising stable, potent, and selective P2Y6-receptor agonist upon introduction of a boranophosphate moiety” (Bioorg Med Chem, 2012).
# The source made the active and inactive calls. The calls are words filed in the database; no cut-off is given here.
# Legend:
# [1] = molecular target: T1, P2Y purinoceptor 4 (Homo sapiens, UniProt P51582); test: Agonist activity at human GFP-tagged P2Y4 receptor expressed in human 1321N1 cells assessed as intracellular calcium mobilization up to 100 uM by fura2/AM-based fluorescence spectrophotometry; assay type: functional, cell-based
# T1 sequence (P51582 whole entry, the tested form may be a part): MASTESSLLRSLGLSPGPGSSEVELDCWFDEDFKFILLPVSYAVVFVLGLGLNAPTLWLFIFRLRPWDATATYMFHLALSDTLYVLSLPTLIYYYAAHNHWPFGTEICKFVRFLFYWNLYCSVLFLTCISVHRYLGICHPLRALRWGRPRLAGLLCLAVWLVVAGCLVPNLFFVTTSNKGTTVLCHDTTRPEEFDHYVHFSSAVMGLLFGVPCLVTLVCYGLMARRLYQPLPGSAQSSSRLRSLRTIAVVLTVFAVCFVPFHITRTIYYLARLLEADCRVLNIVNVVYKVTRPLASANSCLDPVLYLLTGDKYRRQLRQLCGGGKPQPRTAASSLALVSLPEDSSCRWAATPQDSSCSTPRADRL
# Summary of the method: (§1)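 Human P2Y2, P2Y4 or P2Y6 receptors with GFP fusion, stably expressed in 1321N1 astrocytoma cells (no endogenous P2X/P2Y), selected with 0.5 mg/mL G418. Cells on coverslips at ~80% density were loaded with 2 µM fura 2/AM plus 0.02% pluronic acid in Na-HBS pH 7.4 for 30 min at 37 °C. Nucleotide was superfused at 37 °C, usually 10^-8 to ≥10^-5 M, sometimes to 10^-4 M. Read-out was 340/380 nm excitation ratio at 510 nm emission. Values are mean maximal amplitude ± SE.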
# [2] = molecular target: T2, P2Y purinoceptor 6 (Homo sapiens, UniProt Q15077); test: Agonist activity at human GFP-tagged P2Y6 receptor expressed in human 1321N1 cells assessed as intracellular calcium mobilization by fura2/AM-based fluorescence spectrophotometry; assay type: functional, cell-based; summary of the method: as §1
# T2 sequence (Q15077 whole entry): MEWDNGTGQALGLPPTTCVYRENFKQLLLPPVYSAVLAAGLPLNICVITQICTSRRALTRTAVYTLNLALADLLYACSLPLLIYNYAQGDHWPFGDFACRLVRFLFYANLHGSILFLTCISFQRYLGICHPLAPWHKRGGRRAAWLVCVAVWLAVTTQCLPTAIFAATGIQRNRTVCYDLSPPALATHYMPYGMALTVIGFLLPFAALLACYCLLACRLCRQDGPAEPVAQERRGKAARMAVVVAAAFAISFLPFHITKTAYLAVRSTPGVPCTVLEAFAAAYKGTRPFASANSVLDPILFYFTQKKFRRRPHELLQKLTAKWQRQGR
# [3] = molecular target: P2Y purinoceptor 2 (Homo sapiens) (UniProt P41231); test: Agonist activity at human GFP-tagged P2Y2 receptor expressed in human 1321N1 cells assessed as intracellular calcium mobilization up to 100 uM by fura2/AM-based fluorescence spectrophotometry; assay type: functional, cell-based; summary of the method: as §1
# Chain of P2Y purinoceptor 2 (Homo sapiens) (P41231 whole entry): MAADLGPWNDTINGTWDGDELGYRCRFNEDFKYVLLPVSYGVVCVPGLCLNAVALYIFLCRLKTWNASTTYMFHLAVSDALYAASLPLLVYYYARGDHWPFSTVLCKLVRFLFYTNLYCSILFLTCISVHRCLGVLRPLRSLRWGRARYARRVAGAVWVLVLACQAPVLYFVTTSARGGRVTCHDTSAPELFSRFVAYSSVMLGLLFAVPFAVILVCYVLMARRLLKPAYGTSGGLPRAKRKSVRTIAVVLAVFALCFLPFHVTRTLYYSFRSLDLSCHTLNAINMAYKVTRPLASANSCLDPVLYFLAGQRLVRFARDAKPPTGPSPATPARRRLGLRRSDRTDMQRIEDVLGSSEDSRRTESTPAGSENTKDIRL
# [4] = molecular target: T2, P2Y purinoceptor 6; test: Ratio of UDP EC50 to compound EC50 for human GFP-tagged P2Y6 receptor
# Summary of the method: (§2)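 Human P2Y6 receptor-GFP construct stably expressed in 1321N1 astrocytoma cells (no endogenous P2X/P2Y). Cells loaded with 2 µM fura-2/AM plus 0.02% pluronic acid in Na-HBS (pH 7.4), 30 min, 37 °C. Superfused at 37 °C with nucleotide, usually 10^-8 M to at least 10^-5 M. [Ca2+]i read as 340/380 nm excitation ratio, emission 510 nm. EC50 from concentration–response curves.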
# [5] = molecular target: T1, P2Y purinoceptor 4; test: Agonist activity at human GFP-tagged P2Y4 receptor expressed in human 1321N1 cells assessed as intracellular calcium mobilization by fura2/AM-based fluorescence spectrophotometry; assay type: functional, cell-based; summary of the method: as §1
# [6] = Half life in KCl/HCl buffer by 31P-NMR analysis at pH 1.4; assay type: physicochemical
# Summary of the method: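 Sodium salt dissolved in KCl/HCl buffer pH 1.4 containing D2O, held at 37 °C. 31P NMR spectra taken at 15 min, 1 h or 24 h intervals, about every 24 h in multi-day runs. Hydrolysis rate taken from change in integration of one starting-material phosphate signal over time, fit to a pseudo-first-order model.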
# [7] = Half life in human serum by HPLC analysis; assay type: ADME, cell-free
# Summary of the method: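 Compound (0.1 mg) incubated with human blood serum and RPMI-1640 medium at 37 °C for 0–24 h. Samples taken at 0.5–12 h intervals, heated to 80 °C for 30 min, treated with CM Sephadex and extracted with chloroform. Analysed by reverse-phase HPLC. Degradation from peak integration, corrected against a serum-free control given the same workup.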
# [8] = Agonist activity at P2Y6 receptor in New Zealand White rabbit osteoclasts assessed as intracellular calcium mobilization by fura2-based microfluorimetric technique; assay type: functional, cell-based; conditions: Oryctolagus cuniculus
# [9] = molecular target: T2, P2Y purinoceptor 6; test: Agonist activity at human P2Y6 receptor; assay type: functional; summary of the method: as §2
Activity [1],EC50 [2],Activity [3],SMILES,also measured
inactive,60 nM,inactive,B[P@@](=O)(OC[C@H]1O[C@@H](n2cc(OC)c(=O)[nH]c2=O)[C@H](O)[C@@H]1O)OP(=O)(O)OP(=O)(O)OC[C@H]1O[C@@H](n2cc(OC)c(=O)[nH]c2=O)[C@H](O)[C@@H]1O,Ratio EC50 [4]: 2.5
,,,O=c1ccn([C@@H]2O[C@H](COP(=O)(O)OP(=O)(O)OP(=O)(O)O)[C@@H](O)[C@H]2O)c(=O)[nH]1 [URIDINE TRIPHOSPHATE],EC50 [5]: 900 nM
inactive,200 nM,inactive,BP(=O)(OP(=O)(O)OC[C@H]1O[C@@H](n2cc(OC)c(=O)[nH]c2=O)[C@H](O)[C@@H]1O)OP(=O)(O)OC[C@H]1O[C@@H](n2cc(OC)c(=O)[nH]c2=O)[C@H](O)[C@@H]1O,
,,,B[P@@](=O)(OC[C@H]1O[C@@H](n2ccc(=O)[nH]c2=O)[C@H](O)[C@@H]1O)OP(=O)(O)O,half-life [6]: 16.8 h; half-life [7]: 17 h
,,,BP(=O)(OC[C@H]1O[C@@H](n2cc(OC)c(=O)[nH]c2=O)[C@H](O)[C@@H]1O)OP(=O)(O)O (stereo partly specified),half-life [6]: 16.9 h
,20100 nM,,B[P@](=O)(OC[C@H]1O[C@@H](n2cc(OC)c(=O)[nH]c2=O)[C@H](O)[C@@H]1O)O[P@@](=O)(O)OP(=O)(O)O,
inactive,> 10000 nM,inactive,COc1cn([C@@H]2O[C@H](COP(=O)(O)OP(=O)(O)OP(=O)(O)OC[C@H]3O[C@@H](n4cc(OC)c(=O)[nH]c4=O)[C@H](O)[C@@H]3O)[C@@H](O)[C@H]2O)c(=O)[nH]c1=O,
inactive,11200 nM,inactive,B[P@@](=O)(OC[C@H]1O[C@@H](n2cc(OC)c(=O)[nH]c2=O)[C@H](O)[C@@H]1O)OP(=O)(O)OP(=O)(O)O,
,,,O=c1ccn([C@@H]2O[C@H](COP(=O)(O)OP(=O)(O)OP(=O)(O)OC[C@H]3O[C@@H](n4ccc(=O)[nH]c4=O)[C@@H]4OC(Cc5ccccc5)O[C@@H]43)[C@@H](O)[C@H]2O)c(=O)[nH]1 (stereo partly specified),EC50 [8]: 140 nM
,,,O=c1ccn([C@@H]2O[C@H](COP(=O)(O)OP(=O)(O)S)[C@@H](O)[C@H]2O)c(=O)[nH]1 (stereo partly specified),EC50 [9]: 28 nM
inactive,,inactive,B[P@](=O)(OC[C@H]1O[C@@H](n2cc(OC)c(=O)[nH]c2=O)[C@H](O)[C@@H]1O)OP(=O)(O)OP(=O)(O)O,
inactive,2200 nM,inactive,B[P@](=O)(OC[C@H]1O[C@@H](n2cc(OC)c(=O)[nH]c2=O)[C@H](O)[C@@H]1O)OP(=O)(O)OP(=O)(O)OC[C@H]1O[C@@H](n2cc(OC)c(=O)[nH]c2=O)[C@H](O)[C@@H]1O,

SMILES,Activity [1],EC50 [2],Activity [3],also measured
B[P@@](=O)(OC[C@H]1O[C@@H](n2cc(OC)c(=O)[nH]c2=O)[C@H](O)[C@@H]1O)OP(=O)(O)O,inactive,,inactive,Ratio EC50 [4]: 19
B[P@](=O)(OC[C@H]1O[C@@H](n2cc(OC)c(=O)[nH]c2=O)[C@H](O)[C@@H]1O)OP(=O)(O)O,inactive,4300 nM,inactive,
